Laboratory results as given in ChEMBL document CHEMBL4715779, “In vivo effective dibenzo[b,d]furan-1-yl-thiazoles as novel PDE-4 inhibitors” (Bioorg Med Chem, 2016).

Columns and labels:
Rattus norvegicus [1] = assay: Antiinflammatory activity in Wistar rat model of LPS-induced uveitis assessed as reduction in infiltrating cells in aqueous humor at 10 ug/10ul/eye administered 24 hrs after LPS stimulation and measured after 1 hr by hemocytometry relative to control; format: functional; details: dose 10 µg
[2] = molecular target: T1, 3',5'-cyclic-AMP phosphodiesterase 4B (Homo sapiens, UniProt Q07343); assay: Inhibition of human PDE4B using [3H]cAMP as substrate at 100 nM incubated for 5 mins followed by substrate addition and measured after 10 mins by scintillation proximity assay relative to control; details: time 15.0 min
Procedure, shortened: (§1)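 Purified human PDE-4B2 in 50 mM Tris pH 7.4, 8.3 mM Mg2+, 1% DMSO final, enzyme converting 10–20% of substrate; 5 min pre-incubation at 37 °C, then 0.5 µM cAMP with ~50,000 cpm [3H]-cAMP for 10 min; stopped with yttrium silicate SPA beads containing 18 mM ZnSO4, read after >30 min settling. Background = no enzyme; IC50 from 8–10-point 4-parameter fit.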

[3] = molecular target: T1, 3',5'-cyclic-AMP phosphodiesterase 4B; assay: Inhibition of human PDE4B using [3H]cAMP as substrate incubated for 5 mins followed by substrate addition and measured after 10 mins by scintillation proximity assay; procedure, shortened: as §1
PBMC [4] = assay: Inhibition of PDE-4 in human PBMC assessed as LPS-induced TNFalpha production at 1000 nM incubated for 15 mins followed by LPS stimulation and measured after 18 hrs by ELISA relative to control; details: time 1095.0 min
Procedure, shortened: (§2)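 PBMC isolated from healthy volunteers' blood in cell preparation tubes, suspended in RPMI; 0.5 million cells/well pre-incubated with compound 15 min at 37 °C, then stimulated with E. coli LPS (B4) 1 µg/mL for 18 h at 37 °C, 5% CO2; medium TNF-α measured by ELISA.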

PBMC [5] = assay: Inhibition of PDE-4 in human PBMC assessed as LPS-induced TNFalpha production at 100 nM incubated for 15 mins followed by LPS stimulation and measured after 18 hrs by ELISA relative to control; details: time 1095.0 min; procedure, shortened: as §2
[6] = Inhibition of PDE-4 in human PBMC assessed as LPS-induced TNFalpha production incubated for 15 mins followed by LPS stimulation and measured after 18 hrs by ELISA relative to control; procedure, shortened: as §2
[7] = Genotoxicity in Salmonella typhimurium TA100 in presence of rat liver S9 fraction at 0.039 to 5 mg by Ames test; format: toxicity, subcellular, Salmonella enterica subsp. enterica serovar Typhimurium; details: dose 0.039-5 mg
Procedure, shortened: (§3)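 Ames reverse mutation test in S. typhimurium TA98 and TA100 with rat liver S9 activation, doses 0.039–5 mg/plate (eight levels); mutagenicity and cytotoxicity scored.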

[8] = Genotoxicity in Salmonella typhimurium TA98 in presence of rat liver S9 fraction at 0.039 to 5 mg by Ames test; format: toxicity, subcellular, Salmonella enterica subsp. enterica serovar Typhimurium; details: dose 0.039-5 mg; procedure, shortened: as §3
Rattus norvegicus [9] = assay: Antiinflammatory activity in Sprague-Dawley rat model of LPS-induced COPD and asthma assessed as reduction in neutrophil influx in BALF at 10 mg/kg, po administered 30 mins before LPS stimulation and measured after 6 hrs relative to control; format: functional; details: time 6.5 hrs
Mus musculus [10] = assay: Antiinflammatory activity in Swiss albino mouse model of LPS-induced sepsis assessed as reduction in TNFalpha production at 0.3 mg/kg, po administered 30 mins before LPS stimulation and measured after 90 min by ELISA relative to control; format: functional; details: 2 h, time 120 min
Procedure, shortened: (§4)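 Female Swiss albino mice fasted 20 h with water, dosed orally in 0.5% Tween 80/0.25% CMC sodium; vehicle-only controls. 500 µg E. coli LPS (B4) in PBS i.p. 30 min later; retro-orbital bleed 90 min post-LPS, blood held overnight at 4 °C, serum TNF-α by mouse ELISA; % inhibition.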

Mus musculus [11] = assay: Antiinflammatory activity in Swiss albino mouse model of LPS-induced sepsis assessed as reduction in TNFalpha production at 1 mg/kg, po administered 30 mins before LPS stimulation and measured after 90 min by ELISA relative to control; format: functional; details: 2 h, time 120 min; procedure, shortened: as §4
Mus musculus [12] = assay: Antiinflammatory activity in Swiss albino mouse model of LPS-induced sepsis assessed as reduction in TNFalpha production at 3 mg/kg, po administered 30 mins before LPS stimulation and measured after 90 min by ELISA relative to control; format: functional; details: 2 h, time 120 min; procedure, shortened: as §4
[13] = Tmax in Wistar rat at 10 mg/kg, po; format: ADME, organism-based; details: in vivo
[14] = Cmax in Wistar rat at 10 mg/kg, po; format: ADME, organism-based; parameters: route oral, dose 10 mg/kg; details: in vivo
[15] = AUClast in Wistar rat at 10 mg/kg, po; format: ADME, organism-based; parameters: dose 10 mg/kg; details: in vivo
[16] = Half life in Wistar rat at 10 mg/kg, po; format: ADME, organism-based; details: in vivo
[17] = Oral bioavailability in Wistar rat at 10 mg/kg; format: ADME, organism-based; details: in vivo
[18] = Initial concentration in Wistar rat at 5 mg/kg, iv; format: ADME, organism-based; details: in vivo
[19] = AUClast in Wistar rat at 5 mg/kg, iv; format: ADME, organism-based; parameters: dose 5 mg/kg; details: in vivo
[20] = Volume of distribution in Wistar rat at 5 mg/kg, iv; format: ADME, organism-based; details: in vivo
[21] = Clearance in Wistar rat at 5 mg/kg, iv; format: ADME, organism-based; details: in vivo
[22] = Half life in Wistar rat at 5 mg/kg, iv; format: ADME, organism-based; details: in vivo
Rattus norvegicus [23] = assay: Antiinflammatory activity in Sprague-Dawley rat model of LPS-induced COPD and asthma assessed as reduction in total cell count in BALF at 0.1 mg/kg, po administered 30 mins before LPS stimulation and measured after 6 hrs relative to control; format: functional; details: time 6.5 hrs
Rattus norvegicus [24] = assay: Antiinflammatory activity in Sprague-Dawley rat model of LPS-induced COPD and asthma assessed as reduction in total cell count in BALF at 0.3 mg/kg, po administered 30 mins before LPS stimulation and measured after 6 hrs relative to control; format: functional; details: time 6.5 hrs
Rattus norvegicus [25] = assay: Antiinflammatory activity in Sprague-Dawley rat model of LPS-induced COPD and asthma assessed as reduction in total cell count in BALF at 1 mg/kg, po administered 30 mins before LPS stimulation and measured after 6 hrs relative to control; format: functional; details: time 6.5 hrs
Rattus norvegicus [26] = assay: Antiinflammatory activity in Sprague-Dawley rat model of LPS-induced COPD and asthma assessed as reduction in total cell count in BALF at 3 mg/kg, po administered 30 mins before LPS stimulation and measured after 6 hrs relative to control; format: functional; details: time 6.5 hrs
Rattus norvegicus [27] = assay: Antiinflammatory activity in Sprague-Dawley rat model of LPS-induced COPD and asthma assessed as reduction in total cell count in BALF at 10 mg/kg, po administered 30 mins before LPS stimulation and measured after 6 hrs relative to control; format: functional; details: time 6.5 hrs
Rattus norvegicus [28] = assay: Antiinflammatory activity in Sprague-Dawley rat model of LPS-induced COPD and asthma assessed as reduction in total cell count in BALF at 30 mg/kg, po administered 30 mins before LPS stimulation and measured after 6 hrs relative to control; format: functional; details: time 6.5 hrs
Rattus norvegicus [29] = assay: Antiinflammatory activity in Wistar rat model of LPS-induced uveitis assessed as reduction in infiltrating cells in aqueous humor at 0.1 mg/kg, po administered 24 hrs after LPS stimulation and measured after 1 hr by hemocytometry relative to control; format: functional
Rattus norvegicus [30] = assay: Antiinflammatory activity in Wistar rat model of LPS-induced uveitis assessed as reduction in infiltrating cells in aqueous humor at 0.5 mg/kg, po administered 24 hrs after LPS stimulation and measured after 1 hr by hemocytometry relative to control; format: functional
Rattus norvegicus [31] = assay: Antiinflammatory activity in Wistar rat model of LPS-induced uveitis assessed as reduction in infiltrating cells in aqueous humor at 1 mg/kg, po administered 24 hrs after LPS stimulation and measured after 1 hr by hemocytometry relative to control; format: functional
Rattus norvegicus [32] = assay: Antiinflammatory activity in Wistar rat model of LPS-induced uveitis assessed as reduction in infiltrating cells in aqueous humor at 3 mg/kg, po administered 24 hrs after LPS stimulation and measured after 1 hr by hemocytometry relative to control; format: functional

T1 sequence (Q07343 whole entry): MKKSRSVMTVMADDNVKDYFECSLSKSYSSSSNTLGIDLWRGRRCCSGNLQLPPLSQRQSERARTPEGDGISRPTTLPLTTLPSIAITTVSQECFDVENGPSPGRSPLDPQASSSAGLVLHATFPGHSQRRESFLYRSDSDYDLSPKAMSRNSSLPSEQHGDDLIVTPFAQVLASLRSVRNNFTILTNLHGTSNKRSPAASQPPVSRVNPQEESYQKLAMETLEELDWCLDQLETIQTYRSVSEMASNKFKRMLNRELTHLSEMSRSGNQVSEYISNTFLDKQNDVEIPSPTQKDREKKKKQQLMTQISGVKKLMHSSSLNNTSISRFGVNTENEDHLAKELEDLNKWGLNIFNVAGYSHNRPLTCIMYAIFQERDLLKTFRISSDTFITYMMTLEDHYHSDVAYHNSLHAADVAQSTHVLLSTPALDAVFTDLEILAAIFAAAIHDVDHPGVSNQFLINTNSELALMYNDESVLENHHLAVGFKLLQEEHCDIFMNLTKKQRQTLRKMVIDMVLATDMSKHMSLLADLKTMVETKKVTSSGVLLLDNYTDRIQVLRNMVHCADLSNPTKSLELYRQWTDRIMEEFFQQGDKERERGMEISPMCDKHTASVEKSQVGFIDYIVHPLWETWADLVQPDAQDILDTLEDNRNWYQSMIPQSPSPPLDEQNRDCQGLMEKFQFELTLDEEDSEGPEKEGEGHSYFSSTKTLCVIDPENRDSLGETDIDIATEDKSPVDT

## C[C@@H]1C[C@H]2[C@@H]3CCC4=CC(=O)C=C[C@]4(C)[C@@]3(F)[C@@H](O)C[C@]2(C)[C@@]1(O)C(=O)CO [DEXAMETHASONE]
Rattus norvegicus [1]
  inhibition (INH): 79.1%

## O=C(NC1CCC(O)CC1)c1csc(-c2ccc(OC(F)F)c3oc4ccccc4c23)n1 (configuration not stated)
[2]
  inhibition: 65.3%
[3]
  IC50: 63.5 nM
PBMC [4]
  inhibition: 93.8%
PBMC [5]
  inhibition: 77.7%
[6]
  IC50: 31 nM
[7]
  Activity: Non-Toxic
[8]
  Activity: Non-Toxic
Rattus norvegicus [9]
  inhibition in vivo at 10 mg/kg: 58%
Mus musculus [10]
  inhibition in vivo at 0.3 mg/kg: 16.4%
Mus musculus [11]
  inhibition in vivo at 1 mg/kg: 34.2%
Mus musculus [12]
  inhibition in vivo at 3 mg/kg: 82.2%
[13]
  Tmax: 4.8 h
[14]
  Cmax: 1400 ng/mL
[15]
  AUC(0-t): 11500 ng·h/mL
[16]
  half-life: 5 h
[17]
  bioavailability: 42%
[18]
  C0: 4000 ng/mL
[19]
  AUC(0-t): 13700 ng·h/mL
[20]
  Vd: 1 L/kg
[21]
  clearance: 6.67 mL/min/kg
[22]
  half-life: 1.9 h
Rattus norvegicus [23]
  inhibition in vivo at 0.1 mg/kg: 52.8%
Rattus norvegicus [24]
  inhibition in vivo at 0.3 mg/kg: 34.6%
Rattus norvegicus [25]
  inhibition in vivo at 1 mg/kg: 60.7%
Rattus norvegicus [26]
  inhibition in vivo at 3 mg/kg: 70.9%
Rattus norvegicus [27]
  inhibition in vivo at 10 mg/kg: 75.2%
Rattus norvegicus [28]
  inhibition in vivo at 30 mg/kg: 78.7%
Rattus norvegicus [29]
  inhibition in vivo at 0.1 mg/kg: 43.6%
Rattus norvegicus [30]
  inhibition in vivo at 0.5 mg/kg: 54.4%
Rattus norvegicus [31]
  inhibition in vivo at 1 mg/kg: 90.3%
Rattus norvegicus [32]
  inhibition in vivo at 3 mg/kg: 96.9%
